The values that follow come from paper PMC8897208 (Acta Pharmaceutica Sinica. B, 2021).

Where only a bound is given, the exact number is not on record here.

For assay [1], the target named is T1, HDAC7 (Homo sapiens, UniProt Q8WUI4).
T1 sequence (Q8WUI4 1-952): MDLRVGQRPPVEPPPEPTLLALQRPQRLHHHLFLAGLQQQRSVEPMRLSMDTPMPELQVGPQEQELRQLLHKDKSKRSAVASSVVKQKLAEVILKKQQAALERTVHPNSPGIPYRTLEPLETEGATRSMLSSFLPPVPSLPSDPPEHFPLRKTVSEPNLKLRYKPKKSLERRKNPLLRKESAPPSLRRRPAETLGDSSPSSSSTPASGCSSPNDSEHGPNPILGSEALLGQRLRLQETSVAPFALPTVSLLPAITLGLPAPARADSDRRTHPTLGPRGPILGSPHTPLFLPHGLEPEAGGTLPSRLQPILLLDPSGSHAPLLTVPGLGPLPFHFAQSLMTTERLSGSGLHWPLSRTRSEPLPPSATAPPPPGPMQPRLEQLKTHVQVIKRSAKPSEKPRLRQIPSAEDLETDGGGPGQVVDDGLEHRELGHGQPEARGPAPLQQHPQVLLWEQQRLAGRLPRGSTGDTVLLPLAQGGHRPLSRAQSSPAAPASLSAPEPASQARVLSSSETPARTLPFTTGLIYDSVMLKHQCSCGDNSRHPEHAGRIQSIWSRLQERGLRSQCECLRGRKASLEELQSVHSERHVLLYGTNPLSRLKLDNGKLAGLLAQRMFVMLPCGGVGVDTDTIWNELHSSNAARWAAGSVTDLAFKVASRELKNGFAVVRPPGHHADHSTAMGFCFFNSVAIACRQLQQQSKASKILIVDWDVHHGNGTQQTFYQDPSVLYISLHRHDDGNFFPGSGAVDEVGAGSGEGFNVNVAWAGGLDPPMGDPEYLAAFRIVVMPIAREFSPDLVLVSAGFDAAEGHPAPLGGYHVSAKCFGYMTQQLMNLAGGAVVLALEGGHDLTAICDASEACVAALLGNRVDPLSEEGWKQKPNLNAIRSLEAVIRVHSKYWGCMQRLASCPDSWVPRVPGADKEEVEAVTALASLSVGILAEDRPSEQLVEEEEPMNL
Put plainly: HDACs selectivity assay. The format is biochemical. An outline of the steps:
(§1)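 Enzyme selectivity panel was run by an outside contract lab to its standard assay protocols. IC50 values came from dose–response fitting of the data points. Each experiment was done independently at least three times.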

The target in assay [2] is T2, SIRT6 (Homo sapiens, UniProt Q8N6T7). As to the kind of experiment: Biolayer interferometry. The class given is binding. (In general: In BLI a coated tip is dipped into the sample, and binding shifts an interference pattern.)
T2 sequence (Q8N6T7 whole entry): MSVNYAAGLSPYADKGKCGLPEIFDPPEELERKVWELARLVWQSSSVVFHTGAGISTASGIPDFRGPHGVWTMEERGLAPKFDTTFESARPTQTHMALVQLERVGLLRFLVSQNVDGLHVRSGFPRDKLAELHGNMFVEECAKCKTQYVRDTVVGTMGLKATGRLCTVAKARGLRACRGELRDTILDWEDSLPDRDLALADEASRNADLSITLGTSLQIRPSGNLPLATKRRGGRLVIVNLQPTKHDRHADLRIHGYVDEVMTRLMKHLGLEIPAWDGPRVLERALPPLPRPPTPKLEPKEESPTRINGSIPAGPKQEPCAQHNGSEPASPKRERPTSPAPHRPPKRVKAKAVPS
The test system of assay [3] is MiaPaCa-2 cells. Put plainly: Migration assay with xCELLigence RTCA-DP. The format is cell-based. As to conditions: effect even at 5 μmol/L.
For assay [4], the target named is HDAC1 (Homo sapiens, UniProt Q13547). As to the kind of experiment: HDACs selectivity assay. The class given is biochemical. In a few lines: as §1
Chain of HDAC1 (Q13547 whole entry): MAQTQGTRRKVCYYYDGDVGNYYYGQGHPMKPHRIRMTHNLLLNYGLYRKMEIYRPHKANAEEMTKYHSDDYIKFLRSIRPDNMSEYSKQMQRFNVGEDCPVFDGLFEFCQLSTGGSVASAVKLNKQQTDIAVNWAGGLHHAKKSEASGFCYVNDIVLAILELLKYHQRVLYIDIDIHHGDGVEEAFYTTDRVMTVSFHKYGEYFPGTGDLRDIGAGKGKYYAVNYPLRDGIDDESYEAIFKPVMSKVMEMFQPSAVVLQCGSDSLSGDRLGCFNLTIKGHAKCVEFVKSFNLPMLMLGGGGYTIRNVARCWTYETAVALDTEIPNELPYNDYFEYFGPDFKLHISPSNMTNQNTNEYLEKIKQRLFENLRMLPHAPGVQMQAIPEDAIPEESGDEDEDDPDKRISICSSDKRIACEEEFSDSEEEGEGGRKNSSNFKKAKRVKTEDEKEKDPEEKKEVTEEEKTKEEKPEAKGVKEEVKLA
Assay [5] has as its target T3, HDAC11 (Homo sapiens, UniProt Q96DB2).
T3 sequence (Q96DB2 1-347): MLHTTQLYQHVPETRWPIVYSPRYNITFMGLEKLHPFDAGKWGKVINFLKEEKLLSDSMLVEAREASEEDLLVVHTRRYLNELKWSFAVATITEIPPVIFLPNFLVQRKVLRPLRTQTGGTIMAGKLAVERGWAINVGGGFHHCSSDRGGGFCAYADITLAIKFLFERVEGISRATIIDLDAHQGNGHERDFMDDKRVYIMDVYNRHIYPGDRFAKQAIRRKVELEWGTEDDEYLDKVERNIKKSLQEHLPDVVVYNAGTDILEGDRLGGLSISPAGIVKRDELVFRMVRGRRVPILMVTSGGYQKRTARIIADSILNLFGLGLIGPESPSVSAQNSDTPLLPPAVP
Put plainly: HDACs selectivity assay. The format is biochemical. In a few lines:
as §1

In assay [6] the target is HDAC4 (Homo sapiens, UniProt P56524). Put plainly: HDACs selectivity assay. The format is biochemical. An outline of the steps: as §1
Chain of HDAC4 (P56524 whole entry): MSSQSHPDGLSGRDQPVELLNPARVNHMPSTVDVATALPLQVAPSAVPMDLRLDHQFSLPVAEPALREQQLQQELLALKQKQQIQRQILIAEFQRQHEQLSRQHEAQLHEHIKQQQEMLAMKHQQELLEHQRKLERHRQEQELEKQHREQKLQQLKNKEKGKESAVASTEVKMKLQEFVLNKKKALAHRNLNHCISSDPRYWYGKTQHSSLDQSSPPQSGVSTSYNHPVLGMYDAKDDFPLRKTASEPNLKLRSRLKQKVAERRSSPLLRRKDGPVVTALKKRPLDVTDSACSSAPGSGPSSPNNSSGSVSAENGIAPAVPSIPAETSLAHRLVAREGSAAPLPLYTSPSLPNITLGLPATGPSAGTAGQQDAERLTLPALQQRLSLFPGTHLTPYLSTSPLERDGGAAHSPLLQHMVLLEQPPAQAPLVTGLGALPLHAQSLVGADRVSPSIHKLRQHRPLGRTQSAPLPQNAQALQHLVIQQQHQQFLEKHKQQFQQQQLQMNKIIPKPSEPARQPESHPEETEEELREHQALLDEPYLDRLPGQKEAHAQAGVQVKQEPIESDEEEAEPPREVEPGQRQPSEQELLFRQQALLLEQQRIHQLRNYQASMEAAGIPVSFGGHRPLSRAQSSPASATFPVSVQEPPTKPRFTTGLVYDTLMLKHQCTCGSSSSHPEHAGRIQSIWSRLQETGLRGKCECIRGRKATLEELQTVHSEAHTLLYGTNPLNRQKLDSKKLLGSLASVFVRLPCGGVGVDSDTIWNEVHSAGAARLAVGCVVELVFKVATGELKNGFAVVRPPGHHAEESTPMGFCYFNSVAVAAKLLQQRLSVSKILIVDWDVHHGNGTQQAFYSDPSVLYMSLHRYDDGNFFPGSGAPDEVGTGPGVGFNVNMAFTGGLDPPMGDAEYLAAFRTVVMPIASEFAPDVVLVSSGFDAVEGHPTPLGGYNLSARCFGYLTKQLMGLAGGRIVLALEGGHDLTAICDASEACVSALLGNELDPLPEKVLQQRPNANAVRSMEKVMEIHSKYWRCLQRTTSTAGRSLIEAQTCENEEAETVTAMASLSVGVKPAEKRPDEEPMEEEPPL
Assay [7] deals with MiaPaCa-2 cells. Put plainly: Western blot of SIRT6 substrates H3K9Ac, H3K18Ac, H3K56Ac. The class given is cell-based. As to conditions: MiaPaCa-2, different concentrations of JYQ-42, Western blot. In a few lines:
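BXPC-3 cells were grown in RPMI1640 and MiaPaCa-2 cells in DMEM, each with 10% FBS and penicillin/streptomycin, at 37 °C under 5% CO2. Both lines were STR-verified. Cells took test compound at 0, 10, 20 or 40 μmol/L for 24 or 48 h and were lysed in 1× SDS loading buffer. Proteins were separated on 12% SDS-PAGE and transferred to PVDF. Blocking used Tris-NaCl pH 7.5 with Tween-20 and 5% milk. Detection was chemiluminescent (HRP), with β-actin as loading control.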

The target in assay [8] is T2, SIRT6. As to the kind of experiment: Competition assay between SIRT6 substrates and JYQ-42. The format is biochemical. The conditions noted are these: FDL competition assay.
Assay [9] relates to BXPC-3 cells. As to the kind of experiment: ELISA for IL6, IL8 and TNF-α secretion. The format is cell-based. As to conditions: BXPC-3, 30 ng/mL PMA, 10, 20, 40 μmol/L, 24 h.
In assay [10] the target is T4, SIRT1 (Homo sapiens, UniProt Q96EB6).
T4 sequence (Q96EB6 1-747): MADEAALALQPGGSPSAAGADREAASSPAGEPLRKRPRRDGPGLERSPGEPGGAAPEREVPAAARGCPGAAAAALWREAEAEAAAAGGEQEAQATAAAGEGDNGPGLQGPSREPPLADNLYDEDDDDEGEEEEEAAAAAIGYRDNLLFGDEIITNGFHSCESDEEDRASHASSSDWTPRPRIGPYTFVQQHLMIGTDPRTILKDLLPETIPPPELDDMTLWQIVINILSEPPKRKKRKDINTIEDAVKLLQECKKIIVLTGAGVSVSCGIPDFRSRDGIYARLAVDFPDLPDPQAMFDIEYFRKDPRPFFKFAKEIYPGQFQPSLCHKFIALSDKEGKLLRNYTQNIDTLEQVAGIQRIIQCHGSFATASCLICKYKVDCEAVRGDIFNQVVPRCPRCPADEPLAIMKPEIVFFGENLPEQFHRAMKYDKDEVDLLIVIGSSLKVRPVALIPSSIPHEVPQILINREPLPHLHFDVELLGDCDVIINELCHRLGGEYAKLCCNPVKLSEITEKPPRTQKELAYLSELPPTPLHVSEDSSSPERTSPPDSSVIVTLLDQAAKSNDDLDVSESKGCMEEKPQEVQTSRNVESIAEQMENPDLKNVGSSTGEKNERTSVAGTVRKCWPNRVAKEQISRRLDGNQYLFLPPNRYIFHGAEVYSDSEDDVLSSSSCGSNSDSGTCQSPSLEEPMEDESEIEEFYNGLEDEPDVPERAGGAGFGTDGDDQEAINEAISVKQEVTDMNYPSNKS
Put plainly: HDACs selectivity assay. The class given is biochemical. An outline of the steps: as §1

Assay [11] deals with T2, SIRT6. Put plainly: Enzymatic kinetic assays by HPLC. The class given is biochemical. The conditions noted are these: for kcat (Ac-RHKK-Ac-AMC): varied Ac-RHKK-Ac-AMC, HPLC.

As to `Nc1nonc1-n1cc(C(=O)N/N=C/c2cc(Cl)cc(C(F)(F)F)c2)nn1` [JYQ-42], the 50% inhibitory concentration (IC50) in [1], in assay [4], in assay [5], in [6] and in assay [10] was over 100 µM in each case. For the same molecule, the Kd (commonly the free concentration of one partner at which half of the binding sites on the other are occupied at equilibrium, for simple one-to-one binding) in assay [2] was found to be 13.2 µM. Also, in [3], the “migration of pancreatic cancer cells (RTCA cell index)” value is recorded as “dramatically attenuated”. For the same molecule, the “levels of H3K9Ac, H3K18Ac and H3K56Ac” value in assay [7] is “increased the levels of H3K9Ac, H3K18Ac and H3K56Ac in a dose-dependent manner”. Besides, the “effect of increasing NAD^+ or Ac-RHKK-Ac-AMC on the inhibition” value in assay [8] was “did not interfere with the inhibition”. For the same molecule, the “secretion levels of IL6, IL8 and TNF-α” value in assay [9] was “blocked the secretion levels”. Moreover, in assay [11] (Lineweaver–Burk analysis towards NAD^+ and Ac-RHKK-Ac-AMC), the inhibition mode result was “non-competitive inhibitor”. For the same molecule, the entries for the “kcat (Ac-RHKK-Ac-AMC)” value in [11] (SIRT6 with 1 μmol/L JYQ-42), in assay [11] (SIRT6 with 3 μmol/L JYQ-42) and in [11] (SIRT6 with 10 μmol/L JYQ-42) were 33.65 × 10^−4 S^−1, 22.12 × 10^−4 S^−1 and 13.86 × 10^−4 S^−1, respectively.
